Laboratory results taken from ChEMBL document CHEMBL2440064, “Synthesis and biological evaluation of 2-amino-5-aryl-3-benzylthiopyridine scaffold based potent c-Met inhibitors” (Bioorg Med Chem, 2013).
Activity calls are given as the source filed them. The calls are words filed in the database; no cut-off is given here.

What was measured:
[1] = target: Platelet-derived growth factor receptor beta (Homo sapiens, UniProt P09619); assay: Inhibition of PDGFRbeta (unknown origin) using poly (Glu, Tyr) 4:1 as substrate after 60 mins by ELISA
In short: (§1)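 ELISA on wells precoated with 20 µg/mL poly(Glu,Tyr)4:1. Purified kinase with 10 µmol/L ATP in 50 mM HEPES pH 7.4, 50 mM MgCl₂, 0.5 mM MnCl₂, 0.2 mM Na₃VO₄, 1 mM DTT; 1% DMSO vehicle. 60 min at 37°C. Phosphotyrosine detected with PY99 antibody, then HRP anti-mouse IgG and o-phenylenediamine/H₂O₂, A490. Inhibition = [1−(A490/A490 control)]×100%; IC50 from curves.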

[2] = target: T1, Hepatocyte growth factor receptor (Homo sapiens, UniProt P08581); assay: Inhibition of c-Met in gefitinib-resistant human HCC827 cells assessed as inhibition of p44/42 phosphorylation at 0.5 uM after 2 hrs by Western blotting analysis in presence of gefitinib; format: cell-based
In short: (§2)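 Cells grown to exponential phase, treated with compound 2 h at 37°C, lysed in 1× SDS sample buffer, resolved on 10% SDS-PAGE and transferred to nitrocellulose for immunoblotting.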

[3] = target: T1, Hepatocyte growth factor receptor; assay: Inhibition of c-Met (unknown origin) using poly (Glu, Tyr) 4:1 as substrate after 60 mins by ELISA
NCI-H661 = assay: Antiproliferative activity against human NCI-H661 cells after 72 hrs; conditions: NCI-H661, 72 h
[4] = Clearance in rat at 2 mg/kg, iv and 10 mg/kg, po; format: ADME, organism-based; conditions: in vivo
In short: (§3)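 Rat pharmacokinetics after a single intravenous dose (2 mg/kg) and a single oral dose (10 mg/kg).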

[5] = target: Hepatocyte growth factor receptor (Canis lupus familiaris) (UniProt Q75ZY9); assay: Inhibition of c-Met in MDCK cells assessed as HGF-induced cell scattering after 24 hrs by microscopic analysis; format: cell-based
In short: (§4)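 MDCK cells plated at 1,500/well in 96-well plates and allowed to form clusters over 24 h. Then 24 h with compound plus 50 ng/mL recombinant human HGF in FBS-free medium. Fixed in 4% paraformaldehyde 15 min at room temperature, stained with 0.2% crystal violet and imaged by microscopy.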

[6] = target: T1, Hepatocyte growth factor receptor; assay: Inhibition of c-Met phosphorylation in gefitinib-resistant human HCC827 cells at 0.5 uM after 2 hrs by Western blotting analysis; format: cell-based; in short: as §2
[7] = target: T1, Hepatocyte growth factor receptor; assay: Inhibition of c-Met in human HCC827/GR5 cells assessed as potentiation of gefitinib-induced cell growth inhibition at 0.5 uM after 72 hrs; format: cell-based
[8] = target: Tyrosine-protein kinase receptor TYRO3 (Homo sapiens, UniProt Q06418); assay: Inhibition of TYRO3 (unknown origin) using poly (Glu, Tyr) 4:1 as substrate after 60 mins by ELISA; in short: as §1
[9] = target: Vascular endothelial growth factor receptor 2 (Homo sapiens, UniProt P35968); assay: Inhibition of KDR (unknown origin) using poly (Glu, Tyr) 4:1 as substrate after 60 mins by ELISA; in short: as §1
[10] = target: Hepatocyte growth factor receptor (Canis lupus familiaris) (UniProt Q75ZY9); assay: Inhibition of c-Met in MDCK cells assessed as HGF-induced cell scattering at 3 uM after 24 hrs by microscopic analysis; format: cell-based; in short: as §4
MCF7 = assay: Antiproliferative activity against human MCF7 cells after 72 hrs; conditions: MCF7, 72 h
[11] = Oral bioavailability in rat at 10 mg/kg; format: ADME, organism-based; conditions: in vivo
In short: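 Rats given a single iv dose (2 mg/kg) or a single po dose (10 mg/kg).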

[12] = target: T1, Hepatocyte growth factor receptor; assay: Inhibition of c-Met in human EBC1 cells assessed as inhibition of p44/42 phosphorylation at 0.16 to 20 uM after 2 hrs by Western blotting analysis; format: cell-based; in short: as §2
SK-OV-3 = assay: Antiproliferative activity against human SKOV3 cells after 72 hrs; conditions: SK-OV-3, 72 h
HCT-116 = assay: Antiproliferative activity against human HCT116 cells after 72 hrs; conditions: HCT-116, 72 h
SNU-5 = assay: Antiproliferative activity against human SNU5 cells after 72 hrs; conditions: SNU-5, 72 h
[13] = target: Fibroblast growth factor receptor 1 (Homo sapiens, UniProt P11362); assay: Inhibition of FGFR1 (unknown origin) using poly (Glu, Tyr) 4:1 as substrate after 60 mins by ELISA; in short: as §1
[14] = target: T1, Hepatocyte growth factor receptor; assay: Inhibition of c-Met in gefitinib-resistant human HCC827 cells assessed as inhibition of AKT phosphorylation at 0.5 uM after 2 hrs by Western blotting analysis in presence of gefitinib; format: cell-based; in short: as §2
MKN-45 = assay: Induction of cell cycle arrest in human MKN45 cells assessed as accumulation at G1 phase at 1 uM after 24 hrs by propidium iodide staining-based FACS analysis (reference value: 39.1%); format: functional
Ephrin type-A receptor 2 = Ephrin type-A receptor 2 (Homo sapiens, UniProt P29317); assay: Inhibition of EPHA2 (unknown origin) using poly (Glu, Tyr) 4:1 as substrate after 60 mins by ELISA; in short: as §1
[15] = target: Mast/stem cell growth factor receptor Kit (Homo sapiens, UniProt P10721); assay: Inhibition of c-kit (unknown origin) using poly (Glu, Tyr) 4:1 as substrate after 60 mins by ELISA
In short: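 Purified kinase incubated with 10 µmol/L ATP in wells pre-coated with 20 µg/mL poly(Glu,Tyr)4:1. Reaction ran 60 min at 37°C. Phosphotyrosine detected with PY99 antibody, then HRP anti-mouse IgG and o-phenylenediamine/H₂O₂, read at 490 nm. IC50 taken from inhibition curves.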

[16] = target: Proto-oncogene tyrosine-protein kinase receptor Ret (Homo sapiens, UniProt P07949); assay: Inhibition of RET (unknown origin) using poly (Glu, Tyr) 4:1 as substrate after 60 mins by ELISA; in short: as §1
[17] = target: T1, Hepatocyte growth factor receptor; assay: Inhibition of c-Met in human MKN45 cells assessed as inhibition of p44/42 phosphorylation at 0.16 to 20 uM after 2 hrs by Western blotting analysis; format: cell-based; conditions: MKN-45; in short: as §2
[18] = target: Tyrosine-protein kinase ABL1 (Homo sapiens, UniProt P00519); assay: Inhibition of Abl (unknown origin) using poly (Glu, Tyr) 4:1 as substrate after 60 mins by ELISA; in short: as §1
[19] = Half life in rat at 2 mg/kg, iv and 10 mg/kg, po; format: ADME, organism-based; conditions: in vivo; in short: as §3
Mus musculus = assay: Toxicity in mouse allografted with mouse NIH/3T3 cells assessed as decrease in body weight at 100 mg/kg, po qd administered for 2 weeks measured twice per week; format: organism-based, NIH3T3; set-up: dose 100 mg/kg, route oral; conditions: in vivo, 336 h
In short: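 Tumor fragments of 1 mm³ implanted s.c. in the right flank of nude mice with a trocar. Mice randomized once tumors reached 100–150 mm³. Oral dosing 7 days/week for 2 weeks; vehicle-only controls. Tumors measured twice weekly by microcaliper; body weight monitored.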

[20] = target: Macrophage-stimulating protein receptor (Homo sapiens, UniProt Q04912); assay: Inhibition of RON (unknown origin) using poly (Glu, Tyr) 4:1 as substrate after 60 mins by ELISA; in short: as §1
MDA-MB-231 = assay: Antiproliferative activity against human MDA-MB-231 cells after 72 hrs; conditions: MDA-MB-231, 72 h

T1 sequence (P08581 whole entry): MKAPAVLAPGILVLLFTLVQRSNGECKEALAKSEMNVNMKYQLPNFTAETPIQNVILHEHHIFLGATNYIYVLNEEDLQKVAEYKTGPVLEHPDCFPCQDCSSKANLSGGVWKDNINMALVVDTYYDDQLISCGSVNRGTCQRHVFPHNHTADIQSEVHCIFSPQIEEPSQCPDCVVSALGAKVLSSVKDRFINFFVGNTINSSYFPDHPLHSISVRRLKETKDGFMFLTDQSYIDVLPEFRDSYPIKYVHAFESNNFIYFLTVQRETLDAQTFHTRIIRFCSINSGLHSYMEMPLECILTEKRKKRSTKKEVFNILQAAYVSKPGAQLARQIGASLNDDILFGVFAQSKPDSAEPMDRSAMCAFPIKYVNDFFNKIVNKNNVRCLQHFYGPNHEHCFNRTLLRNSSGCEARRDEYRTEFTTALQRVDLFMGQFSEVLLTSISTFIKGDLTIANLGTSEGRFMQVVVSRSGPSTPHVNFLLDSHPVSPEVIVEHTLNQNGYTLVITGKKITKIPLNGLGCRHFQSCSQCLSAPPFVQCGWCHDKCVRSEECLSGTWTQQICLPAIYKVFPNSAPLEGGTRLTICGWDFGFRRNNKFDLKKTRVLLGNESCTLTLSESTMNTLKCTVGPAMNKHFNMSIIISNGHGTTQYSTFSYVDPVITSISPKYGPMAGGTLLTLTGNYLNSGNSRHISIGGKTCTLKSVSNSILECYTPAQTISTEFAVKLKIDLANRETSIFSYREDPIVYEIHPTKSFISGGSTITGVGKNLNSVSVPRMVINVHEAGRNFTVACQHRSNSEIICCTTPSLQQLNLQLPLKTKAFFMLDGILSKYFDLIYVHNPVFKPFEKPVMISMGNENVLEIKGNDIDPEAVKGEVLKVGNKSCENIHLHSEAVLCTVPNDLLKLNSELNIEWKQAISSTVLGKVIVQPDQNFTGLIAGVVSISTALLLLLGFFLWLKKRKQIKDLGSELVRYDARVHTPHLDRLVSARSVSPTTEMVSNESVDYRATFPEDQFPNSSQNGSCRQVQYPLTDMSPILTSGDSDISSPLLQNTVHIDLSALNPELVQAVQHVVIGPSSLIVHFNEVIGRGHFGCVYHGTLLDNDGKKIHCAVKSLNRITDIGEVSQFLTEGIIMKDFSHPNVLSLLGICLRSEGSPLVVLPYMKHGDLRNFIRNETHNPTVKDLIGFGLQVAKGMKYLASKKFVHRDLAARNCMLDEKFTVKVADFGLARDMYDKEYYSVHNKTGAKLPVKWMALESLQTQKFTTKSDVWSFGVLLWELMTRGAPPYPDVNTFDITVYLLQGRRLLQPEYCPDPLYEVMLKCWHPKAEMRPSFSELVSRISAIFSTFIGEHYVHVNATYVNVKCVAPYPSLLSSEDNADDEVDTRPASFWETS
Chain of Hepatocyte growth factor receptor (Canis lupus familiaris) (Q75ZY9 whole entry): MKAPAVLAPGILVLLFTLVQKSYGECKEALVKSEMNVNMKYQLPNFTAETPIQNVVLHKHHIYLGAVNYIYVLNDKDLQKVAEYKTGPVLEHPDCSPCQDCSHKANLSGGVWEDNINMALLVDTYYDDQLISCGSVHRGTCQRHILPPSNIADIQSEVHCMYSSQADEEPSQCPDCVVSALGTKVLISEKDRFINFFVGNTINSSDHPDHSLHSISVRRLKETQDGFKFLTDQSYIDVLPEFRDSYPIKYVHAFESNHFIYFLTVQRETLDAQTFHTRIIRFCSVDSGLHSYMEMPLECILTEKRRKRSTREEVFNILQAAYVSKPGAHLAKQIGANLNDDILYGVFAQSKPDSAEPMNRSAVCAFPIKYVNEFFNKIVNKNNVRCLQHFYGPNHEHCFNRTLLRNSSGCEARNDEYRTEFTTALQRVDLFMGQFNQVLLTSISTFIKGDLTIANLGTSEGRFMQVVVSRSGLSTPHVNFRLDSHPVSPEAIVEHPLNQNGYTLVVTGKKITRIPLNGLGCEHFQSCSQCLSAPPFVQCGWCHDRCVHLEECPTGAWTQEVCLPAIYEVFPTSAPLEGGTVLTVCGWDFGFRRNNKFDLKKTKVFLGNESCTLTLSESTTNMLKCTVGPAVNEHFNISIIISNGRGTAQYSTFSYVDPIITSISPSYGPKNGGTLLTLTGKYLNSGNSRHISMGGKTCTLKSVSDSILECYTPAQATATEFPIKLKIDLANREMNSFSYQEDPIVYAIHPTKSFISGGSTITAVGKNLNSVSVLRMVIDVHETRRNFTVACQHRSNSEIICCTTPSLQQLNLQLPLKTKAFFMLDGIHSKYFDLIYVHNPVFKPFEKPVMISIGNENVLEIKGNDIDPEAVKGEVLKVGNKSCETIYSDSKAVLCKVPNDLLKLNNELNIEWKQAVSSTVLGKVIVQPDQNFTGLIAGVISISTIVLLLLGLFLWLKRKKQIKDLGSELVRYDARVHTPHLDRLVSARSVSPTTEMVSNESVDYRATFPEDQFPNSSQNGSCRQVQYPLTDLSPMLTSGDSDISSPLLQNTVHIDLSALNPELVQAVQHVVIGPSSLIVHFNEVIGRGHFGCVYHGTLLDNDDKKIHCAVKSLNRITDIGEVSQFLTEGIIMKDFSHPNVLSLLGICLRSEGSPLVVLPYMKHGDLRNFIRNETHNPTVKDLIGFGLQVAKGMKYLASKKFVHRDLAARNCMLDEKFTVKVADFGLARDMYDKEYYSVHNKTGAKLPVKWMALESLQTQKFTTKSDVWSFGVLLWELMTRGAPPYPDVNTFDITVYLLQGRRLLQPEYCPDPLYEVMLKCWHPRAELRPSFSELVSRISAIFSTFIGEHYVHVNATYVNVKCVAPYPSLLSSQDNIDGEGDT
Chain of Proto-oncogene tyrosine-protein kinase receptor Ret (P07949 whole entry): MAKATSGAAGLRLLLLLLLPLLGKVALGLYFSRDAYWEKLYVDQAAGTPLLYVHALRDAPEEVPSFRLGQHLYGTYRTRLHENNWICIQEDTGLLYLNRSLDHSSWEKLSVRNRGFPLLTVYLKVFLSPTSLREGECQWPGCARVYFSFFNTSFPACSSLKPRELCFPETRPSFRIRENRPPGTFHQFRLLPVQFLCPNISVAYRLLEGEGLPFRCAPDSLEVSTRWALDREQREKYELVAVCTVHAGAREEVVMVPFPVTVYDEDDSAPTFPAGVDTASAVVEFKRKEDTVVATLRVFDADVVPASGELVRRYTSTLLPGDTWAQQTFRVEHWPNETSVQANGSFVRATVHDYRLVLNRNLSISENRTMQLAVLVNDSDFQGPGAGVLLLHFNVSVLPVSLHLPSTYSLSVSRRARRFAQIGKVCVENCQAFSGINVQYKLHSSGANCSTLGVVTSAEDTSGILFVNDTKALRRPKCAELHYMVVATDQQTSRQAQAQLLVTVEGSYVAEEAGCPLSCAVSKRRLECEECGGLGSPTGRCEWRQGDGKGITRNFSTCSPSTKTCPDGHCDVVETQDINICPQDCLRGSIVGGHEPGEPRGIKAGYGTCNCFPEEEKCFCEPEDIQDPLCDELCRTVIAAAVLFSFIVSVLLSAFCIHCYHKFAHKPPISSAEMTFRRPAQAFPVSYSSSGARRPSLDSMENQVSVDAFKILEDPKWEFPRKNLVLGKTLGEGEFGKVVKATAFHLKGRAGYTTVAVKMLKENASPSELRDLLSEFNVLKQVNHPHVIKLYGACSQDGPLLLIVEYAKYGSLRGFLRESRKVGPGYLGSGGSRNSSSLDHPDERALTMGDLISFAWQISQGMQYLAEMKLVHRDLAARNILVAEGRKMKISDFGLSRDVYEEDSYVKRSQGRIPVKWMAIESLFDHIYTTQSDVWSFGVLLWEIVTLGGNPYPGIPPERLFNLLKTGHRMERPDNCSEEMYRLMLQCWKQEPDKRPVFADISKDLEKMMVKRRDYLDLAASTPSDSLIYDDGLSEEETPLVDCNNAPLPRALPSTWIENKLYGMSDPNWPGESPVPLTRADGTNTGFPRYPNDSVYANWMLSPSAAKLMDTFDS
Chain of Platelet-derived growth factor receptor beta (P09619 whole entry): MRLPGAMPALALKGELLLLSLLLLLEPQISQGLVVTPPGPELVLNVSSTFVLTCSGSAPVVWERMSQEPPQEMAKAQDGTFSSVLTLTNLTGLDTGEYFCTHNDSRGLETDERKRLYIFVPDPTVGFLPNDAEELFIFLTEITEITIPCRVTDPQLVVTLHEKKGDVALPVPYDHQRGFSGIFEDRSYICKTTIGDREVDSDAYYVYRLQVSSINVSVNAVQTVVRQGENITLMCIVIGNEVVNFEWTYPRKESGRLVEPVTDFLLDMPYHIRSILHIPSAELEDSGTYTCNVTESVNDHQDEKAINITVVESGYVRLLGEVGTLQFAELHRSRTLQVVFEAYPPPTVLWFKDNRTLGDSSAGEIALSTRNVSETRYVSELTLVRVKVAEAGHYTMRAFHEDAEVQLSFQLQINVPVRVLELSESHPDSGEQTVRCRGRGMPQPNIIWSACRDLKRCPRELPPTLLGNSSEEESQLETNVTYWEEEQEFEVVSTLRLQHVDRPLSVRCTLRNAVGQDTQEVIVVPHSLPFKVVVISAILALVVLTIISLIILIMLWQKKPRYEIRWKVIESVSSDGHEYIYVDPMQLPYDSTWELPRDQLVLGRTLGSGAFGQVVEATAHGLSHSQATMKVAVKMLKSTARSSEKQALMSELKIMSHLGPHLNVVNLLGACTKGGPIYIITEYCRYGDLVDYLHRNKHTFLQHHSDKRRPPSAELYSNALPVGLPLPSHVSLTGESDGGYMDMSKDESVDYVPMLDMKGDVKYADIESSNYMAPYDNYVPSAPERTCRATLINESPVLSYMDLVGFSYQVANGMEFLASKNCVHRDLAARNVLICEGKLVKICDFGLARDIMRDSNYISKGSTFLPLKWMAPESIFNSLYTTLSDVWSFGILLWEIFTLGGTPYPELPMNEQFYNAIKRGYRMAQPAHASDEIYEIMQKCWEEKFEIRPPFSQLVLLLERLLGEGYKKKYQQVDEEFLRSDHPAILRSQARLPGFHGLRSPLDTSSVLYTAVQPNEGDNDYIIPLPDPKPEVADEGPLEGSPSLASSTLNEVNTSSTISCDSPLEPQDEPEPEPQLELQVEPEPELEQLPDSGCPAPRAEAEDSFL

For `C[C@@H](Sc1cc(-c2cnn(C3CCNCC3)c2)cnc1N)c1c(Cl)ccc(F)c1Cl`, which IC50 [1] is on record?
Its IC50 is over 1000 nM.

What about the inhibition [2] of the same compound?
Its inhibition is “Active”.

What about the IC50 [3] of the same compound?
Its IC50 is 7.7 nM.

What about the IC50 (NCI-H661) of the same compound?
Its IC50 is 16200 nM.

And the clearance [4]?
Its clearance is 53 mL/min/kg.

What about the inhibition [5] of the same compound?
Its inhibition is “Dose-dependent effect”.

What about the inhibition [6] of the same compound?
The inhibition was “Active”.

What about the inhibition [7] of the same compound?
The inhibition was “Active”.

And the IC50 [8]?
The IC50 was over 1000 nM.

And the IC50 [9]?
Its IC50 is over 1000 nM.

And the inhibition [10]?
Its inhibition is “Active”.

And the IC50 (MCF7)?
Its IC50 is 11600 nM.

And the bioavailability [11]?
The bioavailability was 12.8%.

What about the inhibition [12] of the same compound?
The inhibition was “Active”.

And the IC50 (SK-OV-3)?
The IC50 was 12700 nM.

And the IC50 (HCT-116)?
The IC50 was 14300 nM.

And the IC50 (SNU-5)?
The IC50 was 190 nM.

What about the IC50 [13] of the same compound?
The IC50 was over 1000 nM.

And the inhibition [14]?
Its inhibition is “Active”.

And the Activity (MKN-45)?
The Activity was 60.1%.

And the IC50 (Ephrin type-A receptor 2)?
Its IC50 is over 1000 nM.

And the IC50 [15]?
The IC50 was over 1000 nM.

And the IC50 [16]?
The IC50 was over 1000 nM.

And the inhibition [17]?
Its inhibition is “Active”.

What about the IC50 [18] of the same compound?
Its IC50 is over 1000 nM.

What about the half-life [19] of the same compound?
The half-life was 5.7 h.

What about the Activity (Mus musculus) of the same compound?
Its Activity is “Non-toxic”.

What about the IC50 [20] of the same compound?
Its IC50 is 336 nM.

And the IC50 (MDA-MB-231)?
Its IC50 is 12100 nM.
